Measurements from ChEMBL document CHEMBL1671644, “Inhibition of human immunodeficiency virus type 1 infection by the candidate microbicide dapivirine, a nonnucleoside reverse transcriptase inhibitor” (Antimicrob Agents Chemother, 2009).

Experiments:
[1] = Cytotoxicity against human MT4 cells after 24 hrs by MTT assay; format: cell-based
[2] = test system: Human immunodeficiency virus 1; assay: Antiviral activity against HIV-1 subtype CRF02_AG V022825 infected in human MT4 cells assessed as inhibition of viral replication relative to HIV-1 3B; format: functional
Summary of the method: (§1)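 MT-4 cells (3 x 10^4/well) infected with site-directed mutants or recombinant clinical isolates (200 TCID50/well) with drug, cultured 3 to 5 days. Viability read by MTT colorimetric antivirogram assay. IC50 by nonlinear regression; fold change = IC50 for the test isolate / IC50 for wild-type HIV-1 IIIB tested in parallel (mean or median).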

[3] = test system: Human immunodeficiency virus 1; assay: Antiviral activity against HIV-1 subtype CRF05_DF V022824 harboring NNRTI V106I mutant infected in human MT4 cells assessed as inhibition of viral replication relative to HIV-1 3B; format: functional; summary of the method: as §1
[4] = test system: Human immunodeficiency virus 1; assay: Antiviral activity against HIV-1 subtype B V022807 infected in human MT4 cells assessed as inhibition of viral replication relative to HIV-1 3B; format: functional
Summary of the method: (§2)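 Recombinant clinical HIV-1 isolates (200 TCID50/well) were tested in MT-4 cells (3 x 10^4/well) over 3–5 days, with an MTT viability read-out. IC50 was fitted by nonlinear regression. Fold change is the isolate IC50 divided by the HIV-1IIIB IC50, tested in parallel.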

[5] = test system: Human immunodeficiency virus 1; assay: Antiviral activity against HIV-1 SM024 harboring NNTRI 190A mutant infected in human MT4 cells assessed as inhibition of viral replication relative to HIV-1 3B; format: functional; summary of the method: as §1
[6] = test system: Human immunodeficiency virus 1; assay: Antiviral activity against HIV-1 Bal infected in human monocyte derived macrophages after 14 days by p24 assay; conditions: Human immunodeficiency virus 1, Bal, 336 h
[7] = test system: Human immunodeficiency virus 1; assay: Antiviral activity against HIV-1 SM052 harboring NNTRI 101E and 103N mutant infected in human MT4 cells assessed as inhibition of viral replication relative to HIV-1 3B; format: functional; summary of the method: as §1
[8] = test system: Human immunodeficiency virus 1; assay: Antiviral activity against HIV-1 subtype B V022811 infected in human MT4 cells assessed as inhibition of viral replication relative to HIV-1 3B; format: functional; summary of the method: as §2
[9] = test system: Human immunodeficiency virus 1; assay: Antiviral activity against HIV-1 Bal infected in human PM1 cells after 7 days by RT assay; format: functional, organism-based; conditions: Human immunodeficiency virus 1, Bal, PM1, 168 h
Summary of the method: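 PM-1 cells (4 x 10^4/well) were infected with HIV-1BaL or HIV-1RF (200 TCID50/ml) and cultured 7 days with drug. Replication was measured as reverse transcriptase in supernatant versus untreated wells. IC50 was obtained by nonlinear regression.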

## Cc1cc(C)c(Nc2ccnc(Nc3ccc(C#N)cc3)n2)c(C)c1 [DAPIVIRINE]
[1]
  CC50 at 24 h: 2150 nM
[2]
  Ratio IC50: 0.8
[3]
  Ratio IC50: 0.7
[4]
  Ratio IC50: 1.1
[5]
  Ratio IC50: 1
[6]
  IC50: 2.4 nM
[7]
  Ratio IC50: 17
[8]
  Ratio IC50: 3.1
[9]
  IC50: 6 nM
